# Measurements reported in ChEMBL document CHEMBL1629572 (Antimicrob Agents Chemother, 2009).
# What was measured:
# [1] = Inhibition of Influenza B virus (B/Tokushima/1/2005(Yamagata)) neuraminidase after 30 mins by fluorescence analysis
# Summary of the method: (§1)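 Virus NA source was mixed with compound in 32.5 mM MES-NaOH pH 6.5 with 4 mM CaCl2 and preincubated 10 min at room temperature. Reaction ran 30 min at room temperature with 100 μM (final) 4-MU-NANA. Fluorescence was read at ex 360/em 460 nm, in triplicate. IC50 came from linear regression of residual activity against log concentration, using concentrations giving 10–90% residual activity.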
# Neuraminidase [2] = biological target: T1, Neuraminidase (Influenza A virus, UniProt B4URF0); assay: Inhibition of Influenza A virus (A/turkey/Ontario/6,118/1968(H8N4)) neuraminidase after 30 mins by fluorescence analysis
# T1 sequence (B4URF0 whole entry): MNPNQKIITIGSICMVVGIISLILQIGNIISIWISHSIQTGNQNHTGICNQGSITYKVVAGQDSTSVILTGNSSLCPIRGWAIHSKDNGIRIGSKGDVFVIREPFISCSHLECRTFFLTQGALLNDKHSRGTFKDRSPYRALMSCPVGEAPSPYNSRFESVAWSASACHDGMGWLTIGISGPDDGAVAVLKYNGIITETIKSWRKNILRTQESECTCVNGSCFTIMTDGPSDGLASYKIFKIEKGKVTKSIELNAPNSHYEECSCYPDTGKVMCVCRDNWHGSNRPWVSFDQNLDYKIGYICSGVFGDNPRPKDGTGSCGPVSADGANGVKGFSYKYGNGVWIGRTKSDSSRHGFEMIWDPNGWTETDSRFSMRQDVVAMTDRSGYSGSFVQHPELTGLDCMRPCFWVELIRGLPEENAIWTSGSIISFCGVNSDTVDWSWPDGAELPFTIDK
# Neuraminidase [3] = biological target: T1, Neuraminidase; assay: Inhibition of Influenza A virus (A/Wisconsin/67/2005(H3N2)) neuraminidase after 30 mins by fluorescence analysis
# Neuraminidase [4] = biological target: T1, Neuraminidase; assay: Inhibition of Influenza A virus (A/Wyoming/03/2003(H3N2)) neuraminidase after 30 mins by fluorescence analysis
# Neuraminidase [5] = biological target: T1, Neuraminidase; assay: Inhibition of Influenza A virus (A/Yamagata/32/1989(H1N1)) neuraminidase after 30 mins by fluorescence analysis
# Neuraminidase [6] = biological target: T1, Neuraminidase; assay: Inhibition of Influenza A virus (A/Saitama/78/2003(H1N1)) neuraminidase after 30 mins by fluorescence analysis
# [7] = Inhibition of Influenza B virus (B/Yamagata/15/2002(Victoria)) neuraminidase after 30 mins by fluorescence analysis; summary of the method: as §1
# Neuraminidase [8] = biological target: T1, Neuraminidase; assay: Inhibition of Influenza A virus (A/Singapore/1/1957(H2N2)) neuraminidase after 30 mins by fluorescence analysis
# [9] = Inhibition of Influenza B virus (B/Mie/1/1993(Yamagata)) neuraminidase after 30 mins by fluorescence analysis; summary of the method: as §1
# [10] = Inhibition of Influenza B virus (B/Aichi/186/2005(Yamagata)) neuraminidase after 30 mins by fluorescence analysis; summary of the method: as §1
# Neuraminidase [11] = biological target: T1, Neuraminidase; assay: Inhibition of Influenza A virus (A/Aichi/169/2005(H1N1)) neuraminidase after 30 mins by fluorescence analysis
# Neuraminidase [12] = biological target: T1, Neuraminidase; assay: Inhibition of Influenza A virus (A/duck/England/1/1956(H11N6)) neuraminidase after 30 mins by fluorescence analysis
# Neuraminidase [13] = biological target: T1, Neuraminidase; assay: Inhibition of Influenza A virus (A/Hiroshima/52/2005(H3N2)) neuraminidase after 30 mins by fluorescence analysis
# [14] = Inhibition of Influenza B virus (B/Ohio/01/2005(Victoria)) neuraminidase after 30 mins by fluorescence analysis; summary of the method: as §1
# Neuraminidase [15] = biological target: T1, Neuraminidase; assay: Inhibition of Influenza A virus (A/Tokushima/1/2005(H3N2)) neuraminidase after 30 mins by fluorescence analysis
# Neuraminidase [16] = biological target: T1, Neuraminidase; assay: Inhibition of Influenza A virus (A/Yamagata/57/2002(H1N1)) neuraminidase after 30 mins by fluorescence analysis
# Influenza A virus [17] = assay: Antiviral activity against Influenza A virus (A/Puerto Rico/8/1934(H1N1)) infected in mouse infection model at 0.3 umol/kg, itn administered 4 hrs pre-infection and at 4 hrs and 17 hrs post-infection up to 20 days; assay type: functional, organism-based
# Summary of the method: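 BALB/c females, 5–6 weeks old, were anaesthetised and infected intranasally with 1,500 PFU/mouse A/PR/8/34 in PBS with 0.42% BSA. Three intranasal doses of 0.3 μmol/kg in saline (50 μl) were given at 4 h pre-infection and at 4 h and 17 h post-infection. Survival was read daily for 20 days, 10–12 mice per group.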
# Neuraminidase [18] = biological target: T1, Neuraminidase; assay: Inhibition of Influenza A virus (A/Osaka/56/2004(H3N2)) neuraminidase after 30 mins by fluorescence analysis
# [19] = Inhibition of Influenza B virus (B/Akita/9/2003(Victoria)) neuraminidase after 30 mins by fluorescence analysis; summary of the method: as §1
# Neuraminidase [20] = biological target: T1, Neuraminidase; assay: Inhibition of Influenza A virus (A/California/07/2004(H3N2)) neuraminidase after 30 mins by fluorescence analysis
# Neuraminidase [21] = biological target: T1, Neuraminidase; assay: Inhibition of Influenza A virus (A/Shiga/5/2002(H3N2)) neuraminidase after 30 mins by fluorescence analysis
# [22] = Inhibition of Influenza B virus (B/Malaysia/2506/2004(Victoria)) neuraminidase after 30 mins by fluorescence analysis; summary of the method: as §1
# Influenza A virus [23] = assay: Antiviral activity against Influenza A virus (A/Puerto Rico/8/1934(H1N1)) infected in mouse infection model at 95 ug/kg, itn administered 4 hrs pre-infection and at 4 hrs and 17 hrs post-infection up to 20 days; assay type: functional, organism-based
# Neuraminidase [24] = biological target: T1, Neuraminidase; assay: Inhibition of Influenza A virus (A/Aichi/2/1968(H3N2)) neuraminidase after 30 mins by fluorescence analysis
# [25] = Inhibition of Influenza B virus (B/Yamagata/87/2004(Yamagata)) neuraminidase after 30 mins by fluorescence analysis; summary of the method: as §1
# Neuraminidase [26] = biological target: T1, Neuraminidase; assay: Inhibition of Influenza A virus (A/Yamagata/83/2006(H1N1)) neuraminidase after 30 mins by fluorescence analysis
# Neuraminidase [27] = biological target: T1, Neuraminidase; assay: Inhibition of Influenza A virus (A/duck/Hokkaido/84/2002(H5N3)) neuraminidase after 30 mins by fluorescence analysis
# Neuraminidase [28] = biological target: T1, Neuraminidase; assay: Inhibition of Influenza A virus (A/Kitakyushu/159/1993(H3N2)) neuraminidase after 30 mins by fluorescence analysis
# Neuraminidase [29] = biological target: T1, Neuraminidase; assay: Inhibition of Influenza A virus (A/R(duck/Mongolia/54/01-duck/Mongolia/47/01)([…])) neuraminidase after 30 mins by fluorescence analysis
# Neuraminidase [30] = biological target: T1, Neuraminidase; assay: Inhibition of Influenza A virus (A/New York/55/2004(H3N2)) neuraminidase after 30 mins by fluorescence analysis
# [31] = Inhibition of Influenza B virus (B/Shizuoka/58/2004(Yamagata)) neuraminidase after 30 mins by fluorescence analysis; summary of the method: as §1
# Neuraminidase [32] = biological target: T1, Neuraminidase; assay: Inhibition of Influenza A virus (A/Aichi/193/2004(H1N1)) neuraminidase after 30 mins by fluorescence analysis
# Neuraminidase [33] = biological target: T1, Neuraminidase; assay: Inhibition of Influenza A virus (A/Yamagata/1/2002(H3N2)) neuraminidase after 30 mins by fluorescence analysis
# Neuraminidase [34] = biological target: T1, Neuraminidase; assay: Inhibition of Influenza A virus (A/duck/Memphis/546/1974(H11N9)) neuraminidase after 30 mins by fluorescence analysis
# [35] = Inhibition of Influenza B virus (B/Yamagata/85/2004(Yamagata)) neuraminidase after 30 mins by fluorescence analysis; summary of the method: as §1
# [36] = Inhibition of Influenza B virus (B/Shiga/17/2002(Victoria)) neuraminidase after 30 mins by fluorescence analysis; summary of the method: as §1
# Neuraminidase [37] = biological target: T1, Neuraminidase; assay: Inhibition of Influenza A virus (A/Shiga/1/2002(H1N1)) neuraminidase after 30 mins by fluorescence analysis
# Neuraminidase [38] = biological target: T1, Neuraminidase; assay: Inhibition of Influenza A virus (A/Saitama/80/2003(H3N2)) neuraminidase after 30 mins by fluorescence analysis
# [39] = Inhibition of Influenza B virus (B/Yamagata/113/2005(Yamagata)) neuraminidase after 30 mins by fluorescence analysis; summary of the method: as §1
# Neuraminidase [40] = biological target: T1, Neuraminidase; assay: Inhibition of Influenza A virus (A/Saitama/07/2006(H3N2)) neuraminidase after 30 mins by fluorescence analysis
# [41] = Inhibition of Influenza B virus (B/Yamagata/145/2003(Victoria)) neuraminidase after 30 mins by fluorescence analysis; summary of the method: as §1
# Neuraminidase [42] = biological target: T1, Neuraminidase; assay: Inhibition of Influenza A virus (A/Yamagata/3/2002(H1N1)) neuraminidase after 30 mins by fluorescence analysis
compound,measurement,setting,value
CCCCCCCC(=O)OC[C@@H](O)[C@@H](OC)[C@@H]1OC(C(=O)O)=C[C@H](NC(=N)N)[C@H]1NC(C)=O [LANINAMIVIR OCTANOATE],IC50,[1],3710 nM
same,IC50,Neuraminidase [2],420 nM
same,IC50,Neuraminidase [3],187 nM
same,IC50,Neuraminidase [4],114 nM
same,IC50,Neuraminidase [5],882 nM
same,IC50,Neuraminidase [6],940 nM
same,IC50,[7],6980 nM
same,IC50,Neuraminidase [8],128 nM
same,IC50,[9],6850 nM
same,IC50,[10],3550 nM
same,IC50,Neuraminidase [11],664 nM
same,IC50,Neuraminidase [12],262 nM
same,IC50,Neuraminidase [13],69.1 nM
same,IC50,[14],12800 nM
same,IC50,Neuraminidase [15],131 nM
same,IC50,Neuraminidase [16],1170 nM
same,Activity,Influenza A virus [17],Non-toxic
same,IC50,Neuraminidase [18],129 nM
same,IC50,[19],13800 nM
same,IC50,Neuraminidase [20],135 nM
same,IC50,Neuraminidase [21],64.2 nM
same,IC50,[22],11100 nM
same,Activity,Influenza A virus [23],Non-toxic
same,IC50,Neuraminidase [24],164 nM
same,IC50,[25],7790 nM
same,IC50,Neuraminidase [26],733 nM
same,IC50,Neuraminidase [27],456 nM
same,IC50,Neuraminidase [28],221 nM
same,IC50,Neuraminidase [29],276 nM
same,IC50,Neuraminidase [30],136 nM
same,IC50,[31],7530 nM
same,IC50,Neuraminidase [32],983 nM
same,IC50,Neuraminidase [33],56.6 nM
same,IC50,Neuraminidase [34],356 nM
same,IC50,[35],7190 nM
same,IC50,[36],7680 nM
same,IC50,Neuraminidase [37],733 nM
same,IC50,Neuraminidase [38],39.2 nM
same,IC50,[39],3500 nM
same,IC50,Neuraminidase [40],63.3 nM
same,IC50,[41],15900 nM
same,IC50,Neuraminidase [42],709 nM
